Out of some 190,000 compounds screened, about 1,800 (0.95%) were called active. What follows is part of a selection rich in actives, with near analogues and random picks from the rest. Unmarked numbers belong to inactive results.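 Rule for the calls: active = activation above the screen-wide mean of compound activation plus 3 SD (cut at about 130% in these data); inactive = the rest.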
Assay: enhancers of STAT3 transcriptional signaling – U3A cells, luciferase, luminescence, MLSCN library, primary screen (AID 871);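 note: 0% = background luminescence of wells with medium and substrate only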
Conditions: IL-6 STAT3-luciferase reporter, at 5.6 µM, stronger effect = higher value
Procedure, shortened: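 Material: STAT1-lacking human U3A cells, STAT3 luciferase reporter | Benchmarks: IL-6-only wells as 100% reference | Probe or stimulus: IL-6 (33 ng/mL) | Timing: Compound 1 h, then IL-6 6 h at 37 °C | Detection: Luminescence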

SMILES	activation (% of control)
C/C(CCc1c[nH]c2ccccc12)=N\O	98%
COc1cc(-n2c(=S)[nH]c3ccc(C)cc3c2=O)c(Cl)cc1Cl	156% (active)
CCOc1ccc(CN(CCCl)CCCl)cc1C(=O)OC	96.4%
CC1=CC(=Cc2sc3ccccc3[n+]2C)C=C(C)O1	30.2%
O=C(Nc1cccc2ccccc12)N1CCC2(CC1)OCCO2	105%
N#CC1=C(N)Oc2c(c(=O)oc3ccccc23)C1c1ccccc1OC(=O)c1cccs1 (stereo not given)	106%
CCOP(=S)(OCC)SCOC(=O)NCC(=O)OC	106%
CCOCCc1c(O)[nH]c(=S)[nH]c1=O	99.3%
CCC/C(=N\O)c1c[nH]c2ccccc12	153% (active)
CC(=O)c1c(C)n(C(C)C)c2ccc(O)cc12	102%

From PubChem BioAssay AID871 (The Scripps Research Institute Molecular Screening Center, 2007)
